Data reported in PMC5087271 (Nature methods, 2015).
Residue numbers refer to the chain shown, from its start. Entries after “also recorded” stand apart in the source; their conditions may differ. Blank lines part the entries; values can stand above or below the molecule they belong to. Ends that are not written are not given here.

Key:
[1] = system: PAR1; assay: cell-based assays of antagonist dissociation from PAR1
[2] = system: platelets; settings: at 200 μM peptide; cited from earlier work
[3] = molecular target: T1, human PAR1 (Homo sapiens, UniProt P25116); type: binding; settings: PEG spacer carrying PAR1 N terminus with the SFLLRN ligand replaced
T1 sequence (P25116 36-397): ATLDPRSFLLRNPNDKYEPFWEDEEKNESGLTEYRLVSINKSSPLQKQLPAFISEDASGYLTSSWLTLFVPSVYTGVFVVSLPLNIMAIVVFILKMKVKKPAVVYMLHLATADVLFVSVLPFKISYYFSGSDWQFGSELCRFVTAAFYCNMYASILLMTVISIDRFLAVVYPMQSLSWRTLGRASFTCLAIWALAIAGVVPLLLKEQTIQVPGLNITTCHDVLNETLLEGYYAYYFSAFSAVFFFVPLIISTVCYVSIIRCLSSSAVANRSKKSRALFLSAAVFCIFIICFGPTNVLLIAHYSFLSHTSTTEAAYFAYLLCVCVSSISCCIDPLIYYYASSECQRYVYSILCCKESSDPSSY

[4] = system: PAR1 complexed with the antagonist vorapaxar; type: binding, human; settings: vorapaxar-blocked versus free PAR1
Procedure, shortened: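 Human PAR1 (residues Ala36–Tyr397) expressed in Sf9 cells via baculovirus and purified with 100 nM vorapaxar during lysis and solubilisation, then 1 μM through Ni-NTA, M1 and SEC. Reconstituted at 10 μM into DOPC/CHS liposomes, diluted 300-fold, adsorbed on mica. Cys-peptide ligand coupled to PEG-tipped cantilevers. Probed at 0.25 kHz, 30–50 nm amplitude, ~150 pN, ~27 °C. Free-energy landscape fitted from DFS plots.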

[5] = molecular target: T2, SFLLRN tethered ligand peptide (TRAP) (Homo sapiens, vorapaxar-bound PAR1); assay: FD-based AFM
T2 chain: SFLLRN

[6] = molecular target: T3, SFLLRN tethered ligand peptide (TRAP) (Homo sapiens); assay: FD-based AFM
T3 chain: SFLLRN

[7] = molecular target: T4, SFLLAN peptide (Homo sapiens); assay: FD-based AFM
T4 chain: SFLLAN

[8] = molecular target: T5, SALLRN peptide (Homo sapiens); assay: FD-based AFM
T5 chain: SALLRN

Molecule: CCOC(=O)NC1CCC2C(C1)CC1C(=O)OC(C)C1C2CCc1ccc(-c2cccc(F)c2)cn1 (centres unmarked) [vorapaxar derivative]
- dissociation rate compared with that of vorapaxar [1]: much faster dissociation rate

Molecule: H-SALLRN [SALLRN]
- response in platelet aggregation assays [2]: no response

- specific interaction of the functionalized tip with PAR1 (control) [3]: did not interact specifically
Molecule: FLLNSR

Molecule: H-SFLLAN [SFLLAN]
- change of binding strength / affinity to PAR1 in the presence of vorapaxar [4]: remained nearly unchanged; also recorded: no change in binding affinity

- Kd [5]: ~40 µM
- Kd [6]: ~0.35 µM
B1: PAR1 36-397 (protein)
chain: T1 sequence (P25116 36-397)

- Kd [7]: ~30 µM
B2: PAR1 36-397 (protein)
chain: T1 sequence (P25116 36-397) with R11A

- Kd [8]: ~3500 µM
B3: PAR1 36-397 (protein)
chain: T1 sequence (P25116 36-397) with F8A
